Data from ChEMBL document CHEMBL1772978, “Exploration of the activity of 7-pyrrolidino-8-methoxyisothiazoloquinolones against methicillin-resistant Staphylococcus aureus (MRSA)” (J Med Chem, 2011).
In brackets after ≈: the same amount, converted by molar mass.

Assays:
[1] = Inhibition of wild-type Staphylococcus aureus topoisomerase 4-mediated decatenation of kDNA after 30 mins by gel electrophoresis assay
[2] = Cytotoxicity against human Hep2 cells after 72 hrs by alamar blue assay; assay type: cell-based; conditions: HEp-2 cells
[3] = tested on: Staphylococcus aureus; test: Ratio of levofloxacin MIC to compound MIC for methicillin-resistant Staphylococcus aureus clinical isolate; assay type: functional
[4] = Inhibition of Staphylococcus aureus topoisomerase 4 Ser80Phe mutant-mediated decatenation of kDNA after 30 mins by gel electrophoresis assay
[5] = tested on: Staphylococcus aureus; test: Ratio of ciprofloxacin IC50 to compound IC50 for Staphylococcus aureus topoisomerase 4 Ser80Phe mutant
[6] = tested on: Staphylococcus aureus; test: Antibacterial activity against methicillin-resistant Staphylococcus aureus clinical isolate after 24 hrs by microdilution method; assay type: functional
Outline: (§1)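 Broth microdilution; MIC read as the lowest compound concentration that prevents visible bacterial growth after incubation at 37 °C for 18–24 h, and expressed in μg/mL.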

[7] = tested on: Staphylococcus aureus; test: Ratio of vancomycin MIC to compound MIC for methicillin-resistant Staphylococcus aureus clinical isolate; assay type: functional
[8] = biological target: DNA gyrase (Staphylococcus aureus, UniProt P0A0K8+P20831); test: Inhibition of wild-type Staphylococcus aureus DNA gyrase assessed as inhibition of supercoiling of pBR322 DNA after 60 min by gel electrophoresis assay; assay type: protein-complex assay
[9] = tested on: Escherichia coli; test: Antibacterial activity against Escherichia coli ATCC25922 after 24 hrs by microdilution method; assay type: functional; conditions: ATCC25922, 24 h
Outline: (§2)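 MIC taken as the lowest concentration with no visible bacterial growth after 18-24 h at 37 °C, given in μg/mL; modal value of multiple experiments.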

[10] = tested on: Staphylococcus aureus; test: Antibacterial activity against methicillin-resistant Staphylococcus aureus ATCC 700699 after 24 hrs by microdilution method; assay type: functional; conditions: ATCC700699, 24 h; outline: as §1
[11] = tested on: Staphylococcus aureus; test: Antibacterial activity against methicillin- and quinolone-resistant Staphylococcus aureus ATCC700699 after 24 hrs by microdilution method; assay type: functional; conditions: ATCC700699, 24 h; outline: as §1
[12] = biological target: DNA gyrase subunit A (Staphylococcus aureus, UniProt P20831, S84L); test: Inhibition of Staphylococcus aureus DNA gyrase Ser84Leu mutant assessed as inhibition of supercoiling of pBR322 DNA after 60 min by gel electrophoresis assay
[13] = tested on: Staphylococcus aureus; test: Antibacterial activity against methicillin-sensitive Staphylococcus aureus ATCC 29213 after 24 hrs by microdilution method; assay type: functional; conditions: ATCC 29213, 24 h; outline: as §2
[14] = tested on: DNA gyrase subunit A (Staphylococcus aureus), P20831 [S84L]; test: Ratio of ciprofloxacin IC50 to compound IC50 for Staphylococcus aureus DNA gyrase Ser84Leu mutant
[15] = biological target: DNA gyrase (Staphylococcus aureus) (UniProt P0A0K8+P20831); test: Ratio of ciprofloxacin IC50 to compound IC50 for wild-type Staphylococcus aureus DNA gyrase; assay type: protein-complex assay
[16] = tested on: Staphylococcus aureus; test: Ratio of ciprofloxacin IC50 to compound IC50 for wild-type Staphylococcus aureus topoisomerase 4

Row | SMILES | IC50 [1] | CC50 at 72 h [2] | Ratio [3] | IC50 [4] | Ratio [5] | MIC50 [6] | MIC90 [6] | Ratio [7] | IC50 [8] | MIC [9] | MIC [10] | MIC [11] | IC50 [12] | MIC [13] | Ratio [14] | Ratio IC50 [15] | Ratio IC50 [16] | MIC [6]
1 | COc1c(N2CC[C@@H](C(C)(C)N)C2)c(F)cc2c(=O)c3c(=O)[nH]sc3n(C3CC3)c12 | 0.12 µM | 9 µM | 256 | 0.6 µM | 95 | 0.06 µg/mL (≈ 0.139 µM) | 0.25 µg/mL (≈ 0.578 µM) | 4 | 0.68 µM | 0.06 µg/mL (≈ 0.139 µM) | 0.06 µg/mL (≈ 0.139 µM) | 0.06 µg/mL (≈ 0.139 µM) | 4.2 µM | 0.004 µg/mL (≈ 0.00925 µM) | > 48 |  |  | 
2 | COc1c(N2CC[C@@H]([C@H](C)N)C2)c(F)cc2c(=O)c3c(=O)[nH]sc3n(C3CC3)c12 (mixture of isomers) | 0.04 µM | 6 µM |  | 0.47 µM | 121 | 0.06 µg/mL | 0.5 µg/mL |  | 0.68 µM | 0.008 µg/mL | 0.06 µg/mL | 0.06 µg/mL | 3.2 µM | 0.002 µg/mL | > 62 | 91 | 75 | 
3 | CN[C@@H](C)[C@@H]1CCN(c2c(F)cc3c(=O)c4c(=O)[nH]sc4n(C4CC4)c3c2OC)C1 (mixture of isomers) | 0.11 µM | 12 µM |  | 1.16 µM |  |  |  |  | 1.1 µM | 0.03 µg/mL | 0.25 µg/mL | 0.25 µg/mL | 18.7 µM | 0.008 µg/mL |  |  |  | 
4 | COc1c(N2CC[C@@H]([C@H](C)NCCF)C2)c(F)cc2c(=O)c3c(=O)[nH]sc3n(C3CC3)c12 (mixture of isomers) | 0.06 µM | 73 µM |  | 0.66 µM |  |  |  |  | 1.32 µM | 0.06 µg/mL | 0.13 µg/mL | 0.13 µg/mL | 12 µM | 0.002 µg/mL |  |  |  | 
5 | O=C(O)c1cn(C2CC2)c2cc(N3CCNCC3)c(F)cc2c1=O [CIPROFLOXACIN] | 3 µM | > 100 µM |  | 57 µM |  |  |  |  |  |  | 32 µg/mL (≈ 96.6 µM) | 32 µg/mL (≈ 96.6 µM) |  | 0.25 µg/mL (≈ 0.754 µM) |  |  |  | 
6 | CO/N=C1\CN(c2nc3c(cc2F)c(=O)c(C(=O)O)cn3C2CC2)CC1CN (stereo unspecified) [GEMIFLOXACIN] | 0.4 µM |  |  | 9.8 µM |  |  |  |  |  | 4 µg/mL (≈ 10.3 µM) | 2 µg/mL (≈ 5.14 µM) |  | > 200 µM | 0.03 µg/mL (≈ 0.077 µM) |  |  |  | 
7 | C[C@H]1COc2c(N3CCN(C)CC3)c(F)cc3c(=O)c(C(=O)O)cn1c23.C[C@H]1COc2c(N3CCN(C)CC3)c(F)cc3c(=O)c(C(=O)O)cn1c23.O [LEVOFLOXACIN] |  |  |  |  |  | 16 µg/mL | > 16 µg/mL |  |  |  |  |  |  |  |  |  |  | 
8 | CC(=O)NC[C@H]1CN(c2ccc(N3CCOCC3)c(F)c2)C(=O)O1 [LINEZOLID] |  |  |  |  |  | 1 µg/mL (≈ 2.96 µM) | 2 µg/mL (≈ 5.93 µM) |  |  |  |  |  |  |  |  |  |  | 1 µg/mL (≈ 2.96 µM)
9 | COc1c(N2C[C@@H]3CCCN[C@@H]3C2)c(F)cc2c(=O)c(C(=O)O)cn(C3CC3)c12 [MOXIFLOXACIN] | 1 µM | > 100 µM |  | 11.9 µM |  |  |  |  |  | 0.03 µg/mL (≈ 0.0747 µM) | 2 µg/mL (≈ 4.98 µM) | 4 µg/mL (≈ 9.96 µM) |  | 0.06 µg/mL (≈ 0.149 µM) |  |  |  | 
10 | Cc1onc(-c2ccccc2)c1C(=O)N[C@@H]1C(=O)N2[C@@H]1SC(C)(C)[C@@H]2C(=O)O [OXACILLIN] |  |  |  |  |  | > 16 µg/mL | > 16 µg/mL |  |  |  |  |  |  |  |  |  |  | 
11 | CN[C@H](CC(C)C)C(=O)N[C@H]1C(=O)N[C@@H](CC(N)=O)C(=O)N[C@H]2C(=O)N[C@H]3C(=O)N[C@H](C(=O)N[C@H](C(=O)O)c4cc(O)cc(O)c4-c4cc3ccc4O)[C@H](O)c3ccc(c(Cl)c3)Oc3cc2cc(c3O[C@@H]2O[C@H](CO)[C@@H](O)[C@H](O)[C@H]2O[C@H]2C[C@](C)(N)[C@H](O)[C@H](C)O2)Oc2ccc(cc2Cl)[C@H]1O [VANCOMYCIN] |  |  |  |  |  | 1 µg/mL (≈ 0.69 µM) | 1 µg/mL (≈ 0.69 µM) |  |  |  |  |  |  |  |  |  |  | 
